A short description of assay [1]: Her2 expression decrease, cell viability multiplex – SKBR3 breast tumor cells, AlphaScreen, ATP viability, primary screen (AID 461;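 active means Her2 level under about 52% in both replicate screens, with viability over 70% of control, limit read from the data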;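 on Her2 level: lower value means less Her2 protein in the cells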;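 on viability: percent of carrier control wells set as 100% viability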). The settings on record: SKBR3 Her2 protein level, 18-24 h, measured here: SKBR3 viability, ATP luminescence, at 10 µM. (Alpha assays give light when donor and acceptor beads are brought close together.)
The target in assay [2] is Receptor tyrosine-protein kinase erbB-2 (Homo sapiens) (UniProt P04626). The description is as above. The conditions noted are these: 18-24 h, at 10 µM, stronger effect = lower value.
Receptor tyrosine-protein kinase erbB-2 (Homo sapiens), sequence (P04626 whole entry, looked up): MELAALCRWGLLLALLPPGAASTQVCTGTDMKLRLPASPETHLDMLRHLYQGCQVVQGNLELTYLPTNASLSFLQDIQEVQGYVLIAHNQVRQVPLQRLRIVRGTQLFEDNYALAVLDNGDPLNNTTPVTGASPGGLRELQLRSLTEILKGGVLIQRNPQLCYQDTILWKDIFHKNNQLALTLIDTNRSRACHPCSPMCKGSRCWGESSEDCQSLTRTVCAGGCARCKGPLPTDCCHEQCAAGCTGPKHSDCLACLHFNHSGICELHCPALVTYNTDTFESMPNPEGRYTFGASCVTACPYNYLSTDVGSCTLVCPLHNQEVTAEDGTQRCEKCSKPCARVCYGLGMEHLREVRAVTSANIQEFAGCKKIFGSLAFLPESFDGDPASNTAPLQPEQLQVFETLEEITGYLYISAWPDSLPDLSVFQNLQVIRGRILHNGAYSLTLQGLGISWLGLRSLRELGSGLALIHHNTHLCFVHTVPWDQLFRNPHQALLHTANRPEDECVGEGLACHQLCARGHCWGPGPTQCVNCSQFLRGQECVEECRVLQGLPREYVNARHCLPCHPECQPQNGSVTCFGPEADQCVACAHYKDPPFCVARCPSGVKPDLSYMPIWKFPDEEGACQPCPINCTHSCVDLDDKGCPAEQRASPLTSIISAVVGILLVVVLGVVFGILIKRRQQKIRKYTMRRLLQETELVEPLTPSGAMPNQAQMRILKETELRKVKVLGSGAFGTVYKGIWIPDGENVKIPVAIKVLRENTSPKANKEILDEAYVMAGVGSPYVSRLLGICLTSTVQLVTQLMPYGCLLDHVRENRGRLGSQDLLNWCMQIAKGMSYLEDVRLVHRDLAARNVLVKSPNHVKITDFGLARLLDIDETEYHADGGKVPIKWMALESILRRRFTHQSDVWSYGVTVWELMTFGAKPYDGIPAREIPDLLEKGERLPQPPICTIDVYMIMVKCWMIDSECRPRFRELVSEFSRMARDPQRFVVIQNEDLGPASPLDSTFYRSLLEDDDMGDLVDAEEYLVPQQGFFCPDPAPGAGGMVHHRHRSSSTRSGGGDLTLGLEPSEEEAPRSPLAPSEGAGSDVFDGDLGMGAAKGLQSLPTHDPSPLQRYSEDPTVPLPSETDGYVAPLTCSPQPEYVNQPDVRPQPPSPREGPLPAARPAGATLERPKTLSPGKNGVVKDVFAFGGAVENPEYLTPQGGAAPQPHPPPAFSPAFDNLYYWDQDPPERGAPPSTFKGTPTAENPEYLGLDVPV
Assay [3] is described as follows: reduced viability of SK-BR-3 breast cancer cells – cell-based, 24 h, human, pilot screen (AID 572;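 active means viability at or below 10% of carrier control in both of two separate runs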;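 further: compound exposure lasted between 18 and 24 h rather than exactly 24 h; 100% = carrier-treated control wells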). The settings on record: SK-BR-3 viability, CellTiter-Glo luminescence, at 10 µM, stronger effect = lower value.
Assay [4] in a line: HUVEC growth inhibition – cell-based, human, primary screen (AID 575;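 active means viability at or below 30% in both replicate assays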;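 further: 100% = median of untreated cell wells with 0.1% DMSO on each plate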). The conditions noted are these: HUVEC proliferation, CellTiter-Glo luminescence, 72 h; at 10 µM; stronger effect = lower value. Put shortly: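 Assay system: primary human umbilical vein endothelial cells / Buffer or medium: endothelial basal medium with 2% FBS plus growth supplements / Compound dosing: one dose, 10 µM final, 0.1% DMSO / Timing: 72 h treatment at 37 °C / Signal: CTG luminescence / Benchmarks: 32 DMSO-only cell-control wells (high), 32 MePR drug-control wells (low) per plate / Plate: collagen-coated 384-well format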

Assay [5] is described as follows: H69AR cell proliferation blockers – human, duplicate replicates, primary screen (AID 580;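 active means viability at or under a set limit in both replicates, limit being median viability minus 3 SD, cut at about 48% in these data, passing the limit was not always enough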;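 further: 100% = mean luminescence of untreated wells and 0% = no signal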). The conditions noted are these: H69AR lung tumor cells viability, ATP luminescence, 72 h; at 10 µM; stronger effect = lower value.
Assay [6] can be described thus: MRP1 drug-resistance reversers in H69AR cells – cell-based, doxorubicin co-treatment, pilot screen (AID 601). The conditions noted are these: CellTiter-Glo, 72 h, at 10 µM; for differential viability (reversal): stronger effect = higher value.
A short description of assay [7]: yeast transport mutant growth inhibition pilot in 384-well plates, post-Golgi transport modulator project (AID 636; in the data active means inhibition above about 31%). The settings on record: absorbance 615 nm, about 18 h, stronger effect = higher value.
The nature of assay [8]: growth suppression of yeast trafficking mutant, preliminary HTS, modulators of trafficking downstream of Golgi apparatus project, 1536-format plate, OD 615 nm (AID 637; in the data active means inhibition above about 30%). The conditions noted are these: yeast transport mutant growth, absorbance 615 nm, 18 h; stronger effect = higher value.
The mark [9] stands for this setting: H69AR cells + 2 uM doxorubicin, measured here: viability with 2 uM doxorubicin, stronger effect = lower value.
The mark [10] stands for this setting: H69AR cells, compound alone cytotoxicity.

Activity calls are given as the source filed them.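 How the source made its calls, unless noted: active means viability loss from added drug above about 55%, and viability with drug at most 40%, in both replicates (limit read from the data, passing the limit was not always enough); inconclusive means both conditions met in only one replicate; inactive means neither replicate meets both conditions.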

As a reminder, the viability is a read-out of living cells in per cent, often relative to untreated cells. A word on the inhibition: it is the relative decrease from the control value, in per cent.

As to `CCC(Sc1ccc2nnc(-c3ccc(F)cc3)n2n1)C(=O)OC` (stereo not given), the viability in assay [1] was 110%; in assay [3] it was 110% (inactive); in assay [4], 86.4% (inactive); in assay [5], 83% (inactive); in assay [6] (setting [9]), 38%; in assay [6] (setting [10]), 83%. Also, in assay [2], the Her2 level is 90% (inactive). The differential viability (reversal) in assay [6] (H69AR cells + 2 uM doxorubicin) was 45% (inactive). The inhibition in assay [7] was -7.7% (inactive); in assay [8], 2.5% (inactive).
As for `O=S1(=O)CC(N2CCCCC2)C(N2CCCCC2)C1` (stereo not given), the viability in assay [1] was 104%; in assay [3], 104% (inactive); in assay [4] it was 108% (inactive); in assay [5], 95.3% (inactive); in assay [6] (setting [9]) it was 78.3%; in assay [6] (setting [10]), 95.3%. In addition, the Her2 level in assay [2] is 91.5% (inactive). In addition, the differential viability (reversal) in assay [6] (H69AR cells + 2 uM doxorubicin) was 16.9% (inactive). Further, the results for the inhibition in assay [7] and in assay [8] were -2.99% (inactive) and 1.27% (inactive), respectively.
With `CCOc1ccc(N2CC(C(=O)Nc3cccc(C)c3C)CC2=O)cc1` (stereo not given), the viability is 118% in assay [1]; 118% (inactive) in assay [3]; 111% (inactive) in assay [4]; 108% (inactive) in assay [5]; 95.9% in assay [6] (setting [9]); 108% in assay [6] (setting [10]). The Her2 level in assay [2] was 110% (inactive). In addition, the differential viability (reversal) in assay [6] (H69AR cells + 2 uM doxorubicin) is 12.1% (inactive). Moreover, the inhibition in assay [7] is -3.47% (inactive); in assay [8] it was -4.43% (inactive).
For the molecule `CCn1c(SCC(=O)N2CCCc3ccccc32)nnc1-c1cccs1`, the viability is 85.5% in assay [1]; 85.5% (inactive) in assay [3]; 83.3% (inactive) in assay [4]; 87.5% (inactive) in assay [5]; 82.2% in assay [6] (setting [9]); 87.5% in assay [6] (setting [10]). In addition, in assay [2], the Her2 level is 72.5% (inactive). For the same molecule, in assay [6] (H69AR cells + 2 uM doxorubicin), the differential viability (reversal) was 5.33% (inactive). Besides, the figures for the inhibition in assay [7] and in assay [8] were -5.87% (inactive) and 0.16% (inactive), respectively.
As for `CCCCOc1ccc(CSc2n[nH]c(C)n2)cc1`, the viability in assay [1] is 83.5%; in assay [3], 83.5% (inactive); in assay [4], 103% (inactive); in assay [5], 100% (inactive); in assay [6] (setting [9]) it was 89.7%; in assay [6] (setting [10]), 100%. In addition, in assay [2], the Her2 level is 99.5% (inactive). Besides, in assay [6] (H69AR cells + 2 uM doxorubicin), the differential viability (reversal) was 10.7% (inactive). For the same molecule, the inhibition in assay [7] is -1.22% (inactive); in assay [8], -0.49% (inactive).
In the case of `CCOc1ccc(NC(=O)CN(C)S(=O)(=O)c2cccs2)cc1`, the viability is 104% in assay [1]; 104% (inactive) in assay [3]; 101% (inactive) in assay [4]; 93.9% (inactive) in assay [5]; 87.8% in assay [6] (setting [9]); 93.9% in assay [6] (setting [10]). In addition, in assay [2], the Her2 level was 100% (inactive). The differential viability (reversal) in assay [6] (H69AR cells + 2 uM doxorubicin) is 6.1% (inactive). Further, the inhibition in assay [7] was -3.2% (inactive); in assay [8], 1.45% (inactive).
In the case of `CNC(=O)CN(C#N)c1nc(N(C)C)nc(N(C)C)n1`, the viability is 104% in assay [1]; 104% (inactive) in assay [3]; 98.5% (inactive) in assay [4]; 92.8% (inactive) in assay [5]; 90.2% in assay [6] (setting [9]); 92.8% in assay [6] (setting [10]). The Her2 level in assay [2] is 112% (inactive). For the same molecule, the differential viability (reversal) in assay [6] (H69AR cells + 2 uM doxorubicin) is 2.61% (inactive). In addition, the inhibition was -4.93% (inactive) in assay [7] and -6.77% (inactive) in assay [8].
On to `Cc1cccc(NC(=O)CCN2CCN(C/C=C/c3ccccc3)CC2)c1`, for which the viability in assay [1] was 87.5%; in assay [3], 87.5% (inactive); in assay [4], 66% (inactive); in assay [5], 86.3% (inactive); in assay [6] (setting [9]) it was 96.1%; in assay [6] (setting [10]), 86.3%. For the same molecule, in assay [2], the Her2 level was 84.5% (inactive). Moreover, the differential viability (reversal) in assay [6] (H69AR cells + 2 uM doxorubicin) was -9.71% (inactive). Moreover, the values for the inhibition in assay [7] and in assay [8] were -2.53% (inactive) and 3.23% (inactive), respectively.
Turning to `COc1ccc(NC(=O)CN2CCCCC2)cc1`, the viability is 108% in assay [1]; 108% (inactive) in assay [3]; 90.2% (inactive) in assay [4]; 88.2% (inactive) in assay [5]; 82.3% in assay [6] (setting [9]); 88.2% in assay [6] (setting [10]). Also, the Her2 level in assay [2] was 108% (inactive). Besides, the differential viability (reversal) in assay [6] (H69AR cells + 2 uM doxorubicin) was 5.94% (inactive). Further, the inhibition in assay [7] is -5.58% (inactive); in assay [8] it was -10% (inactive).
With `COc1cccc(CN2CCN(C(=O)c3ccco3)CC2)c1OC`, the viability in assay [1] is 112%; in assay [3], 112% (inactive); in assay [4], 118% (inactive); in assay [5] it was 103% (inactive); in assay [6] (setting [9]) it was 96.5%; in assay [6] (setting [10]), 103%. In assay [2], the Her2 level is 90% (inactive). For the same molecule, the differential viability (reversal) in assay [6] (H69AR cells + 2 uM doxorubicin) is 6.7% (inactive). In addition, the inhibition in assay [7] was -5.14% (inactive); in assay [8], 0.95% (inactive).
In the case of `COc1ccc(-c2cc(C(F)(F)F)nc(N3CCN(c4ccc(F)cc4)CC3)n2)cc1OC`, the viability in assay [1] was 78.5%; in assay [3], 78.5% (inactive); in assay [4], 71.7% (inactive); in assay [5], 85.5% (inactive); in assay [6] (setting [9]), 79.1%; in assay [6] (setting [10]), 85.5%. In addition, the Her2 level in assay [2] is 88% (inactive). Besides, in assay [6] (H69AR cells + 2 uM doxorubicin), the differential viability (reversal) was 6.42% (inactive). The inhibition in assay [7] is -2.97% (inactive); in assay [8], 13.9% (inactive).
For `COc1cc(S(=O)(=O)n2nnc3ccccc32)c(OC)cc1Cl`, the viability in assay [1] was 96%; in assay [3], 96% (inactive); in assay [4], 77% (inactive); in assay [5] it was 84.9% (inactive); in assay [6] (setting [9]), 87.9%; in assay [6] (setting [10]), 84.9%. Also, the Her2 level in assay [2] is 81.5% (inactive). In addition, in assay [6] (H69AR cells + 2 uM doxorubicin), the differential viability (reversal) is -3.02% (inactive). The inhibition in assay [7] was -2.8% (inactive); in assay [8], 41.8% (active).
Consider `CC(=O)N1CCc2cc(S(=O)(=O)NCCC3=CCCCC3)ccc21`, for which the viability is 108% in assay [1]; 108% (inactive) in assay [3]; 64% (inactive) in assay [4]; 91.1% (inactive) in assay [5]; 99% in assay [6] (setting [9]); 91.1% in assay [6] (setting [10]). Besides, in assay [2], the Her2 level was 85% (inactive). Also, the differential viability (reversal) in assay [6] (H69AR cells + 2 uM doxorubicin) is -7.85% (inactive). Further, the inhibition in assay [7] was -3.29% (inactive); in assay [8], -2.22% (inactive).
`c1cn2cc(CSC3CCCCC3)nc2s1`: the viability is 84% in assay [1]; 84% (inactive) in assay [3]; 86.5% (inactive) in assay [4]; 97.2% (inactive) in assay [5]; 86.4% in assay [6] (setting [9]); 97.2% in assay [6] (setting [10]). Besides, in assay [2], the Her2 level is 80% (inactive). In assay [6] (H69AR cells + 2 uM doxorubicin), the differential viability (reversal) was 10.9% (inactive). For the same molecule, the figures for the inhibition in assay [7] and in assay [8] were -7.16% (inactive) and 6.35% (inactive), respectively.
Consider `CC(C)CC(c1nnnn1C1CCCC1)N1CCN(c2ccccc2F)CC1` (stereo not given), for which the viability was 92.5% in assay [1]; 92.5% (inactive) in assay [3]; 103% (inactive) in assay [4]; 84.2% (inactive) in assay [5]; 91.9% in assay [6] (setting [9]); 84.2% in assay [6] (setting [10]). In addition, in assay [2], the Her2 level is 94% (inactive). Moreover, the differential viability (reversal) in assay [6] (H69AR cells + 2 uM doxorubicin) was -7.72% (inactive). For the same molecule, the inhibition in assay [7] was -6.32% (inactive); in assay [8], 10.7% (inactive).

For the origin of these results see PubChem BioAssay.
